Screening results (PubChem)
pPAFAH FP inh: pPAFAH enzyme inhibitors, primary screen, biochemical, fluorescence polarization, human; AID 463082, 2010; recombinant pPAFAH, FP-rhodamine probe fluorescence polarization; Platelet-activating factor acetylhydrolase (Homo sapiens), Q13093; inhibition, % at 3.39 µM; 330,000 tested, 1.5% active;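 active means inhibition above the mean inhibition across the screen plus 3 SD, cut at about 25% in these data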;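 further: inhibitors block binding of the rhodamine activity-based probe so polarization drops; 0% = enzyme with DMSO and 100% = wells lacking pPAFAH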
Target sequence (Q13093 whole entry, looked up): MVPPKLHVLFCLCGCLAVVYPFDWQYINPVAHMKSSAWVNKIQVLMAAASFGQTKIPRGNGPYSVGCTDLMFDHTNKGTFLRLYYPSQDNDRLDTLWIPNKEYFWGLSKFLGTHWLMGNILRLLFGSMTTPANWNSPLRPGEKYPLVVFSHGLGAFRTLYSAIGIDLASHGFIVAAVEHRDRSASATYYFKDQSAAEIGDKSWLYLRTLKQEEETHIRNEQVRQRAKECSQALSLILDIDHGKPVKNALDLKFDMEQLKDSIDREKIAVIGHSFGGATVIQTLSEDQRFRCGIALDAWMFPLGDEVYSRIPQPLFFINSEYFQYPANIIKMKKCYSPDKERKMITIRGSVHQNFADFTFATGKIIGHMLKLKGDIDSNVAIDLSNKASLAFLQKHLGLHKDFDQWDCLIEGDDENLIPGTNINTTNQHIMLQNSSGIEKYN
PAFAH1B2 inh: PAFAH1B2 enzyme inhibitors, primary screen, biochemical, fluorescence polarization, human; Platelet-activating factor acetylhydrolase IB subunit alpha2 (Homo sapiens), P68402; recombinant PAFAH1B2, FP-rhodamine activity probe; inhibition, % at 3.39 µM; 340,000 tested, 1.2% active;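 active means inhibition above the mean of all tested compounds plus 3 SD, cut at about 24% in these data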;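 further: 0% = enzyme with DMSO and 100% = wells lacking PAFAH1B2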
PAFAH1B3 FP inh: PAFAH1B3 enzyme inhibitors, primary screen, biochemical, fluorescence polarization, human. 340,000 tested, 0.28% active. inhibition, % at 3.39 µM. Platelet-activating factor acetylhydrolase IB subunit alpha1 (Homo sapiens), Q15102. recombinant PAFAH1B3, FP-rhodamine probe;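 active means inhibition above the screen-wide average of all tested compounds plus 3 SD, cut at about 25% in these data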;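 further: 0% = enzyme with DMSO only and 100% = wells lacking PAFAH1B3 protein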
Target sequence (Q15102 whole entry, looked up): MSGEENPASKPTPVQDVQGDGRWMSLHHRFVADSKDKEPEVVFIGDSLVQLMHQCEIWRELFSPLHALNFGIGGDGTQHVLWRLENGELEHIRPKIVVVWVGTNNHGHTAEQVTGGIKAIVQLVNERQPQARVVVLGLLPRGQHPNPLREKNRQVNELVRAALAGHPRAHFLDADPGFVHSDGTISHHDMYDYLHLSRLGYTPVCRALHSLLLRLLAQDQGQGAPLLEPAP
ASAP1 inh: inhibitors of human ASAP1 ArfGAP activity, primary screen, biochemical, fluorescence polarization; 360,000 tested, 0.19% active; Arf-GAP with SH3 domain, ANK repeat and PH domain-containing protein 1 (Homo sapiens), …; AID 624377, 2012; ASAP1-stimulated ARF1 GTP hydrolysis, GDP FP detection; inhibition, % at 16.5 µM; in the data active means inhibition above about 25%;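 further: 0% = vehicle with enzyme and substrate and 100% = no enzyme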
PAFAH2 FP inh: PAFAH2 enzyme inhibitors, primary screen, biochemical, fluorescence polarization, human. Platelet-activating factor acetylhydrolase 2, cytoplasmic (Homo sapiens), Q99487. inhibition, % at 3.39 µM. recombinant PAFAH2, FP-rhodamine activity probe. 340,000 tested, 0.99% active;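 active means inhibition above the mean over all tested compounds plus 3 SD, cut at about 30% in these data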;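 further: inhibitors block probe labeling of enzyme so polarization drops; 0% = enzyme with DMSO and 100% = wells lacking PAFAH2 protein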
ARFGAP1 inh: inhibitors of rat ARFGAP1 GAP activity, primary screen, biochemical, fluorescence polarization, GDP tracer. Arfgap1-stimulated ARF1 GTP hydrolysis, GDP FP detection. 360,000 tested, 0.26% active. ADP-ribosylation factor GTPase-activating protein 1 (Rattus norvegicus), Q62848. inhibition, % at 16.5 µM;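 active means inhibition above a per-plate limit, mean inhibition of low control wells plus 3 SD, cut at about 25% in these data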;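 further: 0% = DMSO wells with enzyme and 100% = wells lacking Arfgap1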
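Repeats: one replicate per compound; assay system: rat Arfgap1 catalytic domain, aa 1-136; times: enzyme reaction 120 min at 25 °C after 20 min preincubation; detection: FP of antibody-bound GDP Alexa 633 tracer, ex 620/em 688 nm; benchmarks: high control wells lacking Arfgap1, low control full reaction with DMSO; reagent: human ARF1(Δ1-17)-GTP substrate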
PAFAH2 confirm: PAFAH2 enzyme inhibitors, confirmation, biochemical, fluorescence polarization, human | AID 493030, 2011 | shares compounds with PAFAH2 FP inh | 2,300 tested, 65% active | inhibition, % at 3.39 µM | recombinant PAFAH2, FP-rhodamine activity probe;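 active means mean inhibition over three repeats above a set limit taken from the earlier primary screen, cut at about 30% in these data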;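 further: inhibitor blocks binding of rhodamine activity probe so polarization falls; 0% = enzyme with DMSO and 100% = wells lacking PAFAH2 protein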
The depositor's hits bear a star; . = no result given; ! = not confirmed by another sample. Hits are enriched below; roughly 2.8% of the tested compounds scored in any of these assays.

SMILES	pPAFAH FP inh	PAFAH1B2 inh	PAFAH1B3 FP inh	ASAP1 inh	PAFAH2 FP inh	ARFGAP1 inh	PAFAH2 confirm
Cc1ccc2cc(-c3noc(C4CCCCC4)n3)c(=O)[nH]c2c1	-1.0	-2.6	-4.7	8.9	47.3*	10.5	50.6*
O=C(COC(=O)/C=C/c1ccccc1)NC1CC1	1.0	-1.1	8.0	10.1	53.6*	7.7	33.4*
Cc1cccc(NC(=O)C(=O)C2C(=O)Nc3ccccc32)c1 (centres undefined)	-1.9	7.2	0.9	-2.5	36.2*	3.5	29.4
CCC(C)c1ccc(NC(=O)COC(=O)C2=COCCO2)cc1 (centres undefined)	2.3	3.3	-3.3	8.6	69.5*	-2.4	57.8*
CN1OC[C@@H]2CN(C(=O)C(C)(C)C)[C@H](c3ccc(-c4cc5ccccc5o4)cc3)C[C@@H]21	.	.	.	-7.3	.	5.9	.
O=C(COC(=O)/C=C/c1ccc(F)cc1)NCC1CCCO1 (centres undefined)	1.9	1.2	14.8	10.3	37.8*	3.7	26.5
O=C(CSCc1ccc(Cl)cc1)NN=C1CCCCCC1	2.5	13.2	2.4	2.3	5.1	6.0	.
O=C1NC(c2cccc3ccccc23)Nc2ccccc21 (centres undefined)	.	1.0	8.1	-12.7	5.8	-2.6	.
CC1CCC(NC(=O)COC(=O)c2cccnc2Cl)CC1 (centres undefined)	7.5	6.9	17.2	4.6	70.5*	2.0	41.7*
O=C(COC(=O)/C=C/c1ccccc1)NC1CCCCCC1	.	1.6	7.3	4.5	88.6*	9.0	81.8*
Cc1cccc(N2NC(=O)/C(=C/c3ccc(-c4ccc(Cl)c(C(=O)O)c4)o3)C2=O)c1	.	17.2	23.9	0.0	32.4*	0.0	19.7
CCn1c(COc2ccccc2C)nnc1SCC(=O)NCc1ccccc1	3.2	1.7	3.5	1.8	-0.1	4.0	.
COc1ccc2c(c1OC)C(CC(C)=O)N1CCc3cc4c(cc3C1C2=O)OCO4 (centres undefined)	.	.	.	5.2	.	-1.8	.
CN(C)c1ccc(C(=O)OCc2ccc(Br)cc2)cc1	9.5	12.3	-1.7	-1.4	34.2*	-6.8	35.1*
COc1ccc(C(=O)OCC(=O)NCCc2ccc(F)cc2)cc1S(=O)(=O)N1CCOCC1	6.5	7.8	13.1	16.2	66.0*	12.9	47.1*
CCCCC1CCCOC(C(=O)NCCNCCO)(C(F)(F)F)C1 (centres undefined)	6.6	0.5	1.1	1.0	-4.0	-2.3	.
Nc1[nH]n2c(=O)c3c(nc2c1N=Nc1ccc(Cl)cc1)CCCC3	9.7	10.1	5.7	15.0	39.6*	-5.5	24.6
O=C(NCCc1ccccc1)c1ccc(NC(=O)C2CCC2)cc1	.	3.1	-5.7	-10.7	2.5	-10.8	.
COc1ccc(C2=CC3=C(Br)C(=O)C(C)(O)C(=O)C3=CO2)cc1 (centres undefined)	14.6	8.5	12.6	.	8.5	.	.
O=C(COC(=O)c1cccs1)Nc1cc(S(=O)(=O)N2CCOCC2)ccc1Cl	1.2	2.4	-1.9	11.2	53.3*	-12.0	38.0*
CC(=O)Nc1ccc(C(=O)OCC(=O)Nc2c(F)cccc2F)cc1	-1.6	3.7	6.6	5.2	50.4*	5.3	38.2*
CCCCNC(=O)COC(=O)c1ccc(Cl)c(S(=O)(=O)N2CCCC2)c1	12.9	3.6	8.7	0.3	43.9*	6.4	20.9
O=C(COC(=O)/C=C/c1cccs1)NC1CC1	-10.3	1.3	4.5	-6.7	40.7*	2.4	39.3*
Cc1cc(/C=N/n2cnnc2)c(C)n1-c1ccc(OCc2ccc(Cl)cc2)cc1	13.3	6.5	-0.6	-3.9	0.2	-13.1	.
O=C(OCc1nnc(-c2ccccc2)o1)c1ccc(Cl)cc1	10.0	3.6	0.7	9.7	43.0*	0.0	37.5*
SMILES	pPAFAH FP inh	PAFAH1B2 inh	PAFAH1B3 FP inh	ASAP1 inh	PAFAH2 FP inh	ARFGAP1 inh	PAFAH2 confirm
O=C(COC(=O)c1ccc(Cl)nc1)Nc1ccc(Cl)cc1	.	3.3	3.8	11.0	36.0*	-6.6	32.8*
CC1(C)C(/C=C/C=C/C=C/C=C2\N(CCCCS(=O)(=O)O)c3ccc4ccccc4c3C2(C)C)=[N+](CCCCS(=O)(=O)[O-])c2ccc3ccccc3c21	28.9*	-11.6	-32.0	.	42.9*	.	25.5
CCCCCC(=O)N1C[C@H](n2cc(-c3ccc(F)cc3)nn2)[C@@H](O)C[C@@H]1c1ccc(OC)cc1	.	.	.	0.6	.	-3.4	.
Cc1cc(NC(=O)CSc2ncnc3sccc23)no1	-2.1	2.6	0.7	11.3	-2.1	4.8	.
CCOCCOC(=O)NCCCCCCNC(=O)OCCOCC	2.9	0.9	9.3	9.7	60.1*	-5.3	47.1*
CCc1cc2c(COC(=O)CCNS(=O)(=O)c3cccc(C(F)(F)F)c3)cc(=O)oc2cc1O	8.4	-5.6	-0.8	7.3	0.6	-9.9	.
COc1ccc(C(=O)OCC(=O)Nc2ccc(Cl)cn2)cc1	5.6	2.5	0.9	6.0	56.2*	-1.5	53.7*
COc1ccc(C(=O)n2nc(C)c(Br)c2C)cc1	5.3	3.7	4.1	-16.4	31.0*	4.1	9.5
COc1ccc(CCNC(=O)COC(=O)/C=C/c2ccc(OCC#N)c(OC)c2)cc1	-1.7	0.9	12.2	0.4	-1.4	0.6	.
COc1ccc(C2=Nc3ccccc3N(C(=O)c3ccc(C(F)(F)F)cc3)C2C(=O)Nc2c(C)cccc2C)cc1 (centres undefined)	.	.	.	-9.3	.	8.5	.
COc1cc(C=c2c3ccccc3n3c2cc(-c2ccccc2)[n+]3C)cc(OC)c1OC	.	-7.2	24.9	14.1	55.2*	21.2	19.6
C/C(N)=C(/C#N)C(=O)CSc1nnc(Nc2c(C)cccc2C)s1	16.6	5.5	17.3	1.4	31.8*!	-1.8	16.5
O=C(NCc1ccco1)c1ccc(-c2ccc(F)c(F)c2)c2ccoc12	.	.	.	14.0	.	8.2	.
COc1cccc(/C=C/C(=O)OCC(=O)NCc2ccc3c(c2)OCO3)c1	2.2	3.8	6.2	-9.9	35.2*	-4.2	16.8
CCN(CC)S(=O)(=O)c1cc(C(=O)OCC(=O)c2ccc3c(c2)NC(=O)CO3)ccc1F	7.2	5.8	6.5	13.4	3.0	-4.4	.
O=C(COC(=O)c1ccc(O)cc1)Nc1cccc(S(=O)(=O)N2CCCCC2)c1	6.2	-0.6	-5.8	-1.7	52.5*	-3.0	55.3*
